Source: ChEMBL document CHEMBL1128461, “Synthesis, X-ray crystallography, and pharmacokinetics of novel azomethine prodrugs of (R)-alpha-methylhistamine: highly potent and selective histamine H3 receptor agonists” (J Med Chem, 1995)

Tests used:
[1] = Conversion rate by hydrolysis of compound in plasma after 4 hr at a pH of 7.4; format: ADME, cell-free; details: pH 7.4, read-out: Conversion rate
[2] = Conversion rate by hydrolysis of compound in plasma after 6 hr.; format: ADME, cell-free; details: read-out: Conversion rate
Method in brief: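 Male Swiss mice (20–25 g) were given 24 μmol/kg prodrug orally in 1% methyl cellulose and decapitated at 0.5, 1, 3 or 6 h. Plasma HClO4 extracts were assayed by RIA for free 1, with total 1 measured after heating at 95 °C for 30 min. Value is AUCplasma(1)/[AUCplasma(1)+AUCplasma(prodrug)].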

[3] = Conversion rate by hydrolysis of compound […] after 2 hr at a pH of 1.0; format: ADME, cell-free; details: pH 1; read-out: Conversion rate
Method in brief: (§1)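 Prodrug from a 10 mM DMSO stock, diluted to 4 μM final in 0.4 N HClO4 and held at room temperature. Aliquots were taken at intervals. Free 1 was measured by RIA: p-benzoquinone derivatization for 30 min, then rabbit antiserum and 125I tracer. Hydrolysis % is the measured 1 as a percent of the level for complete hydrolysis.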

[4] = Concentration of compound in Central nervous system; Not detectable; format: ADME, tissue-based
[5] = Conversion rate by hydrolysis of compound […] after 2 hr at a pH of 1.0; Not detectable; format: ADME, cell-free; details: pH 1, 2 h; method in brief: as §1
[6] = Conversion rate by hydrolysis of compound in plasma after 4 hr at a pH of 7.4; Not detectable; format: ADME, cell-free; details: pH 7.4, 4 h
[7] = Plasma concentration (AUC) was determined; Not detectable; format: ADME, cell-free
[8] = Conversion rate by hydrolysis of compound in plasma after 6 h; Not detectable; format: ADME, cell-free

Row | Structure (SMILES) | metabolised at 4 h [1] [%] | metabolised at 6 h [2] [%] | metabolised at 2 h [3] [%] | concentration in CNS [4] | Conversion rate [5] | Conversion rate [6] | AUC [7] | Conversion rate [8]
1 | C[C@H](Cc1c[nH]cn1)/N=C(/c1cc(F)ccc1O)c1cccc2ccccc12 | 1.3 | 11 | 0.2 | Not detectable | – | – | – | –
2 | C[C@H](Cc1c[nH]cn1)N=C(c1ccccc1O)c1ccccc1O | – | – | – | Not detectable | Not detectable | Not detectable | – | –
3 | C[C@H](Cc1c[nH]cn1)/N=C(\c1ccc(F)cc1)c1ccccc1O | – | 26 | 20.1 | – | – | – | – | –
4 | C[C@@H]1Cc2[nH]cnc2C(c2ccccc2O)N1 (some centres undefined) | – | – | 0.2 | Not detectable | – | – | Not detectable | Not detectable
5 | C[C@H](Cc1c[nH]cn1)/N=C(\c1ccc(F)cc1)c1cc(F)ccc1O | 33.8 | 45 | 63.8 | – | – | – | – | –
6 | C[C@H](Cc1c[nH]cn1)/N=C(\c1ccc(Cl)cc1)c1ccccc1O | – | 28 | 18.3 | – | – | – | – | –
7 | C[C@H](Cc1c[nH]cn1)/N=C(\c1ccccc1)c1ccccc1O | – | 14 | 14.1 | Not detectable | – | – | – | –
8 | C[C@H](Cc1c[nH]cn1)/N=C(\c1ccc(Cl)cc1)c1cc(F)ccc1O | 15.2 | 42 | 62 | – | – | – | – | –
9 | C[C@H](Cc1c[nH]cn1)/N=C(\c1ccc(F)cc1)c1cc(Cl)ccc1O | 26 | 40 | 67.1 | – | – | – | – | –
10 | C[C@H](Cc1c[nH]cn1)/N=C(\c1ccc(Cl)cc1)c1cc(Cl)ccc1O | 16.2 | 58 | 62.7 | – | – | – | – | –

More lines, main results first:

Row | metabolised at 4 h [1] [%] | metabolised at 6 h [2] [%] | metabolised at 2 h [3] [%] | concentration in CNS [4] | Conversion rate [5] | Conversion rate [6] | Structure (SMILES) | AUC [7] | Conversion rate [8]
11 | 15.4 | 24 | 30 | – | – | – | C[C@H](Cc1c[nH]cn1)/N=C(\c1ccccc1)c1cc(F)ccc1O | – | –
12 | 6 | – | 3 | Not detectable | – | – | COc1ccc(/C(=N/[C@H](C)Cc2c[nH]cn2)c2ccccc2)c(O)c1 | Not detectable | –
13 | 2.8 | 41 | 5.6 | Not detectable | – | – | Cc1cc(O)c(/C(=N/[C@H](C)Cc2c[nH]cn2)c2ccccc2)cc1Cl | – | –
14 | 16.6 | 31 | 34.6 | – | – | – | C[C@H](Cc1c[nH]cn1)/N=C(\c1ccccc1)c1cc(Br)ccc1O | – | –
15 | – | 29 | 11.9 | Not detectable | – | – | Cc1ccc(O)c(/C(=N/[C@H](C)Cc2c[nH]cn2)c2ccccc2)c1 | – | –
16 | 19.6 | 28 | 79.3 | – | – | – | C[C@H](Cc1c[nH]cn1)/N=C(\c1ccccc1)c1cc(F)cc(Cl)c1O | – | –
17 | 23.2 | 33 | 46.9 | Not detectable | – | – | C[C@H](Cc1c[nH]cn1)/N=C(\c1ccccc1)c1cc(Cl)ccc1O | – | –
